Measurements published in ChEMBL document CHEMBL1212693, “Dorsomorphin inhibits BMP signals required for embryogenesis and iron metabolism” (Nat Chem Biol, 2008).
Activity calls are given as the source filed them. The rule behind the calls is not given here.

Legend:
Danio rerio [1] = species on record: Danio rerio; assay: Inhibition of BMPR1 in zebrafish assessed as penetrance of normal embryonic axis dorsalization at 10 uM treated at 2 to 8 hrs post-fertilization measured at 48 hrs; set-up: scale not given: the % may be the effect or the level left
Danio rerio [2] = assay: Inhibition of iron-dextran conjugate-induced Smad-8 phosphorylation in zebrafish at 23 ug/g, iv after 1 hr relative to control; assay type: functional
Danio rerio [3] = species on record: Danio rerio; assay: Inhibition of BMPR1 in zebrafish assessed as penetrance of mild embryonic axis dorsalization at 10 uM treated at 4 to 8 hrs post-fertilization measured at 48 hrs; set-up: scale not given: the % may be the effect or the level left
How it was run: (§1)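 Compound added at the stated times and concentrations. Gross morphology scored visually at up to 48 h.p.f. for dorsalization of the embryonic axis.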

Mus musculus [4] = species on record: Mus musculus; assay: Inhibition of BMPR1-mediated Smad-5 phosphorylation in BMP7-stimulated mouse PASMC at 4 uM treated 30 mins before BMP7 challenge measured after 30 mins by immunoblot analysis
How it was run: (§2)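 Wild-type mouse PASMCs were kept in RPMI with 0.5% FCS for 24 h. They were preincubated with compound or vehicle for 30 min, then stimulated for 30 min with recombinant BMP2, BMP4, BMP6 or BMP7 at 10 ng ml−1. Lysates in SDS buffer were immunoblotted with anti-phospho-SMAD1/5/8. Total SMAD1 and α-tubulin served as loading controls, and bands were quantified by phosphorimager.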

Mus musculus [5] = species on record: Mus musculus; assay: Inhibition of BMPR1-mediated Smad-1 phosphorylation in BMP6-stimulated mouse PASMC at 4 uM treated 30 mins before BMP6 challenge measured after 30 mins by immunoblot analysis
How it was run: (§3)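 PASMCs (wild-type or BMPR-II–deficient) were kept 24 h in RPMI with 0.5% FCS, preincubated 30 min with compound or vehicle, then stimulated 30 min with recombinant BMP (10 ng ml−1). Extracts in SDS-lysis buffer were immunoblotted for phospho-SMAD1/5/8, with total SMAD1 and α-tubulin as loading controls. Bands were quantitated by phosphorimager.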

Mus musculus [6] = assay: Inhibition of iron-dextran conjugate-induced Smad-8 phosphorylation in C57BL/6 mouse at 23 ug/g, iv after 1 hr; assay type: functional, organism-based
Danio rerio [7] = species on record: Danio rerio; assay: Inhibition of BMPR1 in zebrafish assessed as penetrance of normal embryonic axis dorsalization at 10 uM treated at 2 to 6 hrs post-fertilization measured at 48 hrs; set-up: scale not given: the % may be the effect or the level left
Danio rerio [8] = species on record: Danio rerio; assay: Inhibition of BMPR1 in zebrafish assessed as penetrance of normal embryonic axis dorsalization at 10 uM treated continuously from 8 hrs post-fertilization measured at 48 hrs; set-up: scale not given: the % may be the effect or the level left
Danio rerio [9] = species on record: Danio rerio; assay: Inhibition of BMPR1 in zebrafish assessed as severity of embryonic axis dorsalization at 5 uM treated at 3 hrs post-fertilization measured at 48 hrs; set-up: scale not given: the % may be the effect or the level left
Mus musculus [10] = species on record: Mus musculus; assay: Inhibition of BMPR1-mediated Smad-1 phosphorylation in BMP4-stimulated mouse BMPR2 deficient PASMC at 4 uM treated 30 mins before BMP4 challenge measured after 30 mins by immunoblot analysis; how it was run: as §3
Danio rerio [11] = species on record: Danio rerio; assay: Toxicity in zebrafish assessed as survivability at 10 uM treated at 3 hrs post-fertilization measured at 48 hrs; assay type: organism-based; settings: in vivo
Mus musculus [12] = species on record: Mus musculus; assay: Inhibition of BMPR1-mediated Smad-8 phosphorylation in BMP4-stimulated mouse PASMC at 100 to 200 ng/ml treated 30 mins before BMP4 challenge measured after 30 mins by immunoblot analysis
How it was run: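 Mouse PASMCs were held 24 h in RPMI with 0.5% FCS. They were preincubated 30 min with test agent, noggin or vehicle, then exposed to recombinant BMP4 for 30 min. SDS lysates were immunoblotted for phospho-SMAD1/5/8 and bands quantified by phosphorimager. Dose-dependence was fitted as a Hill plot.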

Mus musculus [13] = species on record: Mus musculus; assay: Inhibition of ALK3-mediated Smad-5 phosphorylation in BMPR2 deficient mouse PASMC at 10 uM by immunoblot analysis
How it was run: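 BMPR-II–deficient mouse PASMCs (RPMI, 10% FBS) transiently transfected with constitutively active ALK2, ALK3 or ALK6 cDNA, or plasmid-only control. Incubated with or without compound (10 µM). Extracts lysed in SDS buffer, run on SDS-PAGE and immunoblotted for phospho-SMAD1/5/8; quantitated by phosphorimager.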

Danio rerio [14] = species on record: Danio rerio; assay: Inhibition of BMPR1 in zebrafish assessed as penetrance of moderate embryonic axis dorsalization at 10 uM treated at 6 to 8 hrs post-fertilization measured at 48 hrs; set-up: scale not given: the % may be the effect or the level left; how it was run: as §1
Mus musculus [15] = species on record: Mus musculus; assay: Inhibition of BMPR1-mediated Smad-8 phosphorylation in BMP6-stimulated mouse PASMC at 4 uM treated 30 mins before BMP6 challenge measured after 30 mins by immunoblot analysis; how it was run: as §2
Danio rerio [16] = species on record: Danio rerio; assay: Inhibition of BMPR1 in zebrafish assessed as penetrance of mild embryonic axis dorsalization at 10 uM treated continuously from 8 hrs post-fertilization measured at 48 hrs; set-up: scale not given: the % may be the effect or the level left; how it was run: as §1
Mus musculus [17] = species on record: Mus musculus; assay: Inhibition of BMPR1-mediated Smad-1 phosphorylation in BMP6-stimulated mouse BMPR2 deficient PASMC at 4 uM treated 30 mins before BMP6 challenge measured after 30 mins by immunoblot analysis; how it was run: as §3
Mus musculus [18] = species on record: Mus musculus; assay: Inhibition of BMPR1-mediated Smad-1 phosphorylation in BMP4-stimulated mouse PASMC at 4 uM treated 30 mins before BMP4 challenge measured after 30 mins by immunoblot analysis; how it was run: as §3
Mus musculus [19] = assay: Inhibition of iron-dextran conjugate-induced Smad-5 phosphorylation in C57BL/6 mouse at 23 ug/g, iv after 1 hr; assay type: functional, organism-based
Danio rerio [20] = species on record: Danio rerio; assay: Inhibition of BMPR1 in zebrafish assessed as penetrance of normal embryonic axis dorsalization at 0.5 uM treated at 3 hrs post-fertilization measured at 48 hrs; set-up: scale not given: the % may be the effect or the level left
Mus musculus [21] = species on record: Mus musculus; assay: Inhibition of BMPR1-mediated MAPK p38 phosphorylation in BMP4-stimulated mouse PASMC at 100 to 200 ng/ml treated 30 mins before BMP4 challenge measured after 30 mins by immunoblot analysis
How it was run: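 Mouse PASMCs were serum-reduced 24 h in 0.5% FCS RPMI, pretreated 30 min with noggin or vehicle, then given BMP4 for 30 min. Lysates in SDS buffer were immunoblotted for phospho-SMAD1/5/8 and phospho-MAPK p38, and signals were quantitated by phosphorimager.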

Danio rerio [22] = species on record: Danio rerio; assay: Inhibition of BMPR1 in zebrafish assessed as penetrance of normal embryonic axis dorsalization at 0.2 uM treated at 3 hrs post-fertilization measured at 48 hrs; set-up: scale not given: the % may be the effect or the level left
Mus musculus [23] = species on record: Mus musculus; assay: Inhibition of BMPR1-mediated Smad-8 phosphorylation in BMP2-stimulated mouse BMPR2 deficient PASMC at 4 uM treated 30 mins before BMP2 measured after 30 mins by immunoblot analysis
Danio rerio [24] = species on record: Danio rerio; assay: Inhibition of BMPR1 in zebrafish assessed as severity of embryonic axis dorsalization at 10 uM treated at 2 to 4 hrs post-fertilization measured at 48 hrs; set-up: scale not given: the % may be the effect or the level left
Danio rerio [25] = species on record: Danio rerio; assay: Inhibition of BMPR1 in zebrafish assessed as penetrance of normal embryonic axis dorsalization at 10 uM treated continuously from 10 hrs post-fertilization measured at 48 hrs; set-up: scale not given: the % may be the effect or the level left
Danio rerio [26] = species on record: Danio rerio; assay: Inhibition of BMPR1 in zebrafish assessed as penetrance of normal embryonic axis dorsalization at 10 uM treated continuously from 4 hrs post-fertilization measured after 48 hrs; set-up: scale not given: the % may be the effect or the level left
Danio rerio [27] = species on record: Danio rerio; assay: Inhibition of BMPR1 in zebrafish assessed as increase in myod expression at 10 uM treated at 12 hrs post-fertilization measured at 48 hrs
Danio rerio [28] = species on record: Danio rerio; assay: Inhibition of BMPR1 in zebrafish assessed as severity of embryonic axis dorsalization at 10 uM treated continuously from 8 hrs post-fertilization measured at 48 hrs; set-up: scale not given: the % may be the effect or the level left

SMILES: c1cc(-c2cnn3cc(-c4ccc(OCCN5CCCCC5)cc4)cnc23)ccn1 [DORSOMORPHIN]
- Activity (Danio rerio [1]): 0%
- fold change (FC) (Danio rerio [2]): 3
- Activity (Danio rerio [3]): 65%
- inhibition (Mus musculus [4]): Active
- inhibition (Mus musculus [5]): Active
- inhibition (Mus musculus [6]): Active
- Activity (Danio rerio [7]): 0%
- Activity (Danio rerio [8]): 15%
- Activity (Danio rerio [9]): 19%
- inhibition (Mus musculus [10]): Active
- Activity (Danio rerio [11]): Non-toxic
- inhibition (Mus musculus [12]): Active
- inhibition (Mus musculus [13]): Active
- Activity (Danio rerio [14]): 5%
- inhibition (Mus musculus [15]): Active
- Activity (Danio rerio [16]): 85%
- inhibition (Mus musculus [17]): Active
- inhibition (Mus musculus [18]): Active
- inhibition (Mus musculus [19]): Active
- Activity (Danio rerio [20]): 100%
- inhibition (Mus musculus [21]): Active
- Activity (Danio rerio [22]): 100%
- inhibition (Mus musculus [23]): Active
- Activity (Danio rerio [24]): 0%
- Activity (Danio rerio [25]): 100%
- Activity (Danio rerio [26]): 0%
- Activity (Danio rerio [27]): Active
- Activity (Danio rerio [28]): 0%
